SENP7 inh – SENP7 protease inhibition | Q9BQF6 | recombinant SENP7, Z-RLRGG-aminoluciferin luminescence, 40 min | inhibition, % at 5 µM | 1.5% of 330,000 active | AID 434973;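 active = inhibition above about 50% at the single test dose, limit read from the data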;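 also: plate controls were DMSO with enzyme for no effect and no enzyme buffer wells for full effect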
Target sequence (Q9BQF6 706-1050 limits assumed): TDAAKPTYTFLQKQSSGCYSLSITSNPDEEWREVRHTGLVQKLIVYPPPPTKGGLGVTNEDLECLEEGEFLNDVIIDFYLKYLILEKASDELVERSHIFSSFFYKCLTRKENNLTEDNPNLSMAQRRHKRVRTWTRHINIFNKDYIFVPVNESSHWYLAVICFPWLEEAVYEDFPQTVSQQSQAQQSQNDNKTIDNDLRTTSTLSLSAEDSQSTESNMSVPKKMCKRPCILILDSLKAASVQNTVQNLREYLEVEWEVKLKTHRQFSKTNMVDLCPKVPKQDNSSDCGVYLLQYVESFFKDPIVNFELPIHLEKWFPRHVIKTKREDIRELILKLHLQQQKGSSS
SENP8 block-1 – SENP8 (human) protease inhibition | Q96LD8 | recombinant SENP8, Nedd8 substrate fluorescence | inhibition, % at 20 µM | 0.64% of 360,000 active; in the data active = inhibition mostly above about 40%, no sharp cut-off; inactive = mostly below about 27%
SENP1 inh – SENP1 (human) catalytic domain inhibition; recombinant SENP1 catalytic domain, CyPet-SUMO1-YPet FRET cleavage; 0.21% of 360,000 active; inhibition, % at 10 µM; AID 624204; Q9P0U3;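 active = inhibition at least 30% at 10 µM, raw YFP signal under a set limit, fluorescence ratio 0.5 to 1.5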;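 also: 0% = enzyme with DMSO and 100% = no enzyme wells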
Target sequence (Q9P0U3 419-644 limits assumed): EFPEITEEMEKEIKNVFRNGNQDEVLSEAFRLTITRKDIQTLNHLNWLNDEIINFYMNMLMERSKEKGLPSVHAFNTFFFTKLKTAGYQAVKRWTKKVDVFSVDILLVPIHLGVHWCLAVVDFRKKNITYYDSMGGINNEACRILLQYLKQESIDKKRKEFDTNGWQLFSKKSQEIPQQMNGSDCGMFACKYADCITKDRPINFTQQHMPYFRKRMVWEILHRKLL
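Material – human SENP1 catalytic domain · Input – SENP1 enzyme, 20 pM final · Compound dosing – single concentration of 10 µM compound, 0.5% DMSO final · Timing – enzyme reaction for 50 min at room temperature, dark · Measured by – FRET fluorescence in CFP and YFP emission channels · Control set – no-enzyme wells low, DMSO-plus-enzyme wells high control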
SENP6 inh – inhibitors of human SENP6 protease. AID 2599. 1.8% of 330,000 active. inhibition, % at 10 µM. Q9GZR1. Recombinant SENP6 catalytic domain, aminoluciferin luminescence;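 active = inhibition above about 50% at the single tested dose, limit read from the data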;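 also: plate controls were DMSO wells with enzyme for no effect and DMSO wells lacking enzyme for full effect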
SENP8 block-2 – blocks the human protease SENP8 | Q96LD8 | purified SENP8, Z-RLRGG-aminoluciferin cleavage, luminescence | inhibition, % at 10 µM | 1.2% of 330,000 active | AID 2540; in the data active = inhibition above about 50%
SENP8 conf – human SENP8 inhibition, confirmed | shares compounds with SENP7 inh | Recombinant SENP8, Z-RLRGG-aminoluciferin luminescence, 60 min | inhibition, % at 12.5 µM | 40% of 6,200 active | AID 488912;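 active = mean inhibition across replicates above about 50%, limit read from the data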
SENP6 confirm – confirmation of human SENP6 protease inhibitors. recombinant SENP6, Z-RLRGG-aminoluciferin luminescence. AID 488915. inhibition, % at 12.5 µM. shares compounds with SENP7 inh. 58% of 6,200 active
SENP7 confirm – human SENP7 inhibition, confirmed; shares compounds with SENP7 inh; recombinant SENP7, Z-RLRGG-aminoluciferin luminescence, 40 min; inhibition, % at 12.5 µM; 69% of 6,200 active; AID 488917
Casp3 SENP sel – caspase-3 inhibition (SENP selectivity assay). shares compounds with SENP7 inh. purified caspase-3, Z-DEVD-aminoluciferin luminescence, 60 min. inhibition, % at 12.5 µM. 60% of 6,200 active. AID 488918;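 active = mean inhibition above about 50%, limit read from the data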;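 also: plate controls were enzyme with DMSO for no effect and wells without caspase-3 for full effect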
SENP luc ctr – luminescence interference (SENP counter-screen); shares compounds with SENP7 inh; Pre-incubated SENP8/Z-RLRGG-aminoluciferin, luciferase luminescence interference; inhibition, % at 12.5 µM; 39% of 6,200 active; AID 488919;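 active = mean inhibition above about 50% when retested at one dose, limit read from the data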;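 also: plate controls were DMSO wells with completed reaction for no effect and substrate without enzyme for full effect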
Active calls of the source: *; nt = not tested or not shown. Hits are enriched below; roughly 2.5% of the tested compounds scored in any of these assays.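 The calls were made as follows, unless noted: active = mean inhibition above about 50% in the one-dose retest (limit read from the data); inactive = the rest.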

SMILES	SENP7 inh	SENP8 block-1	SENP1 inh	SENP6 inh	SENP8 block-2	SENP8 conf	SENP6 confirm	SENP7 confirm	Casp3 SENP sel	SENP luc ctr
COC(=O)c1ccc(OCC(=O)c2ccccc2)cc1	57*	14	2	35	26	52*	51*	84*	73*	62*
Fc1ccc(-c2nc3ccccc3[nH]2)cc1	83*	10	-1	83*	64*	-7	64*	89*	84*	72*
CCOc1ccc(NC(=O)CSc2nnc(CNC(=O)c3ccco3)o2)cc1	-3	-3	0	-8	-3	nt	nt	nt	nt	nt
CCNC(=O)C1CCCN(Cc2cc(-c3ccccc3)on2)CC1 (centres undefined)	nt	9	-4	nt	nt	nt	nt	nt	nt	nt
N/C(=N\OC(=O)c1ccc(Cl)c(Cl)c1)c1cccnc1	64*	17	1	67*	24	17	22	31	31	15
CCOc1ccccc1NC(=O)C1CCN(c2ccc(S(=O)(=O)N3CCCC3)cc2)CC1	-3	-4	1	1	7	nt	nt	nt	nt	nt
O=C1/C(=C/c2ccc(O)cc2)COc2ccccc21	93*	-10	5	95*	83*	94*	90*	94*	66*	89*
CN(C)/C=C1\Oc2ccc3ccccc3c2C1=O	-1	-366	-23	13	1	nt	nt	nt	nt	nt
CC1CC(=O)Nc2ccccc2N1C(=O)COc1ccccc1C(N)=O (centres undefined)	nt	15	2	nt	nt	nt	nt	nt	nt	nt
CCCCCCOC(=O)c1ccc(OC(=O)c2cccnc2)cc1	-1	6	1	53*	44	0	10	47	14	-2
Cc1cccc2cc(C(c3nnnn3Cc3ccc4c(c3)OCO4)N3CCCC3)c(=O)[nH]c12 (centres undefined)	7	-45	-9	2	-7	nt	nt	nt	nt	nt
Cc1ccnc2nc(C(=O)OCC(=O)N(Cc3ccccc3)C(C)C)nn12	-10	1	0	11	-2	nt	nt	nt	nt	nt
COc1ccc(N(C(=O)CNC(=O)c2ccco2)C(C(=O)NC2CCCCC2)c2ccco2)cc1 (centres undefined)	-4	24	1	60*	0	5	-2	-7	5	-3
c1ccc(-c2ccccc2-c2nc(-c3ccncc3)no2)cc1	8	17	1	-11	5	nt	nt	nt	nt	nt
Cc1ccc(CN(C(=O)c2ccc([N+](=O)[O-])cc2)C2CCS(=O)(=O)C2)o1 (centres undefined)	0	7	2	1	-4	nt	nt	nt	nt	nt
Cc1c(Cc2ccccc2)c(=O)n2c([nH]c3ccccc32)c1C#N	11	-432	-3	52*	13	-2	14	7	4	-1
CC(C)C(=O)N1CCN(c2ccccc2NC(=O)c2ccc(Br)o2)CC1	0	3	-4	9	10	nt	nt	nt	nt	nt
CCCc1nc2ccc(Cl)cn2c1Cc1ccc(C)cc1	nt	-50	-11	nt	nt	nt	nt	nt	nt	nt
CSc1nc2c(cc1C#N)CCC2	-2	-11	0	-11	7	nt	nt	nt	nt	nt
CCc1ccc(N2CC(C)Cn3c2nc2c3c(=O)[nH]c(=O)n2C)cc1 (centres undefined)	0	5	-1	-14	47	nt	nt	nt	nt	nt
N#Cc1c(Nc2ccccc2)sc(C(=O)C2CC2)c1N	2	9	1	8	-2	nt	nt	nt	nt	nt
O=C(Nc1ccccc1)Nc1ccc(C(=O)N2CCOCC2)cc1	82*	19	0	59*	61*	81*	81*	97*	93*	82*
Cc1cc(C(=O)Nc2nc3c(s2)CCCC3)cs1	86*	-4	-2	84*	67*	2	75*	98*	84*	21
O=C(c1cc(-c2ccc3c(c2)OCO3)on1)N1CCOCC1	57*	-3	1	67*	32	58*	52*	84*	82*	54*
COc1ccc(N=Cc2sc3ccccc3c2Cl)cc1	58*	31	0	30	25	10	22	36	37	15
SMILES	SENP7 inh	SENP8 block-1	SENP1 inh	SENP6 inh	SENP8 block-2	SENP8 conf	SENP6 confirm	SENP7 confirm	Casp3 SENP sel	SENP luc ctr
N/C(=N\N=C\c1cccc(O)c1)c1nonc1N	97*	18	2	95*	95*	97*	99*	102*	98*	94*
CCOc1ccc(N/C=C/C(=O)c2ccc3ccccc3c2)c([N+](=O)[O-])c1	-8	25	17	-18	-3	nt	nt	nt	nt	nt
O=C(C1CC(c2ccccc2O)=NO1)N1CCCCC1 (centres undefined)	74*	3	1	-17	-4	-11	-7	-13	8	7
CC(C)OC(=O)CSc1nc(N2CCOCC2)c2c(c1C#N)CC(C)(C)OC2	2	-25	2	-16	4	nt	nt	nt	nt	nt
C(=N\Nc1ccccn1)/c1ccc2c(c1)OCCO2	83*	-4	0	86*	72*	81*	80*	97*	84*	17
Cc1cccc(/C(N)=N/OC(=O)CCCc2ccccc2)c1	0	8	-1	60*	40	50	52*	85*	68*	21
Cc1ccc(N=Nc2c(O)n(CN3CCOCC3)c3ccccc23)cc1	84*	6	-2	67*	78*	33	88*	98*	63*	26
O=C(COC(=O)c1ccccc1Nc1ccc(SC(F)F)cc1)NCc1ccco1	40	-137	-3	65*	16	-25	6	3	5	2
CC(=O)/C(=C/N(C)C)C(=O)Nc1ccc(Cl)cc1Cl	5	1	-7	10	78*	70*	66*	92*	81*	77*
O=C(NCc1ccncc1)C1Cc2c(-c3ccccc3Oc3ccccc3)ccnc2O1 (centres undefined)	nt	-1	-1	nt	nt	nt	nt	nt	nt	nt
Cc1sc(NC(=O)c2ccc(Br)s2)c(C(N)=O)c1C	51*	-54	-2	76*	26	25	20	45	22	11
C=CCOc1ccc(CNCC2CCCO2)cc1 (centres undefined)	-4	20	1	-10	-6	nt	nt	nt	nt	nt
O=C1C(c2ccncc2)=C(O)c2ccccc21	72*	27	9	85*	73*	84*	83*	96*	91*	67*
CC(=O)NCCN=C(C)c1sc2ccccc2c1O	14	-27	-149	7	4	nt	nt	nt	nt	nt
Cc1cc(-c2nc3cccnc3s2)ccc1NS(=O)(=O)c1cccs1	74*	-396	-29	95*	91*	89*	92*	98*	86*	55*
